According to ChEMBL document CHEMBL1152541, “Staurosporine tethered peptide ligands that target cAMP-dependent protein kinase (PKA): optimization and selectivity profiling” (Bioorg Med Chem, 2009):
Values belong to the compound of their own block, whether it stands above or below them. *1 amine or outer side, *2 acyl side, *3 side chain or, on linkers, in order; H or OH if unused. Where a SMILES comes first, the peptide text is derived from it. Bridges are numbered along the chain shown (N, C = ends). [ ]: non-standard residue; d: D form. The star is where a group is joined. Staurosporine = CO[C@@H]1[C@H](N(C)*)C[C@H]2O[C@]1(C)n1c3ccccc3c3c4c(c5c6ccccc6n2c5c31)C(=O)NC4; Suc = O=C(CCC(=O)[*:2])[*:1]; Dap = NC[C@H](N)C(=O)O; βAla = NCCC(=O)O

How the values were obtained:
[1] = biological target: Proto-oncogene tyrosine-protein kinase receptor Ret (Homo sapiens) (UniProt P07949); test: Binding affinity to human RET at 500 nM by cell-based competition binding assay relative to control in presence of DTT
[2] = biological target: T1, TGF-beta receptor type-1 (Homo sapiens) (UniProt P36897); test: Binding affinity to human TGFBR1 at 500 nM by cell-based competition binding assay relative to control in presence of DTT
T1 sequence (whole entry): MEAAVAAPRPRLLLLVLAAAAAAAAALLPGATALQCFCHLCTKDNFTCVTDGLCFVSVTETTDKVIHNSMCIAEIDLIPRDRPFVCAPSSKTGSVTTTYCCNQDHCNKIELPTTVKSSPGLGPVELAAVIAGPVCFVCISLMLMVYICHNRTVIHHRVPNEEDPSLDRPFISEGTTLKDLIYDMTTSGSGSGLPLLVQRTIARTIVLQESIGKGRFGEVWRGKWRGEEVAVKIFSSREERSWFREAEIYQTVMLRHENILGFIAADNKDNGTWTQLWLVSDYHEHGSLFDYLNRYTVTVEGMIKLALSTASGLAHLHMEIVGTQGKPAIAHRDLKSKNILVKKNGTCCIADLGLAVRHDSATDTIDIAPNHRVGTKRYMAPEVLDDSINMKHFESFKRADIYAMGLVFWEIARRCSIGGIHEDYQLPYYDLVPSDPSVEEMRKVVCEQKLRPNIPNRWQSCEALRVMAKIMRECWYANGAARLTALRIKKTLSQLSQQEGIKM

[3] = biological target: Tyrosine-protein kinase ABL1 (Homo sapiens) (UniProt P00519); test: Binding affinity to human ABL1 at 500 nM by cell-based competition binding assay relative to control in presence of DTT
Procedure, shortened: (§1)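 Kinase binding profiling ran on a commercial (Ambit) competitive binding screen against a panel of 90 kinases. The screen used reducing conditions with 7.5 mM DTT. To withstand the DTT, the bivalent ligand was tested as its amide isostere, with the disulfide replaced. A staurosporine derivative carrying a 3 β-alanine linker was run as the reference compound.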

[4] = biological target: Tyrosine-protein kinase receptor UFO (Homo sapiens) (UniProt P30530); test: Binding affinity to human AXL at 500 nM by cell-based competition binding assay relative to control in presence of DTT; procedure, shortened: as §1
[5] = biological target: Tyrosine-protein kinase BTK (Homo sapiens) (UniProt Q06187); test: Binding affinity to human BTK at 500 nM by cell-based competition binding assay relative to control in presence of DTT; procedure, shortened: as §1
[6] = biological target: Fibroblast growth factor receptor 3 (Homo sapiens) (UniProt P22607); test: Binding affinity to human FGFR3 at 500 nM by cell-based competition binding assay relative to control in presence of DTT
Procedure, shortened: (§2)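 Commercial (Ambit) competitive kinase-binding panel of 90 kinases measured the binding profile. Run under reducing conditions of 7.5 mM DTT. Binding is expressed relative to control.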

[7] = biological target: Glycogen synthase kinase-3 beta (Homo sapiens) (UniProt P49841); test: Binding affinity to human GSK3-beta at 500 nM by cell-based competition binding assay relative to control in presence of DTT
Procedure, shortened: (§3)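 Competition binding screen (Ambit) across a panel of 90 kinases, scoring test ligand displacement of each kinase's binding relative to control. The screen ran under reducing conditions with 7.5 mM DTT.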

[8] = biological target: MAP kinase-activated protein kinase 2 (Homo sapiens) (UniProt P49137); test: Binding affinity to human MAPKAPK2 at 500 nM by cell-based competition binding assay relative to control in presence of DTT; procedure, shortened: as §3
[9] = biological target: Dual specificity mitogen-activated protein kinase kinase 2 (Homo sapiens) (UniProt P36507); test: Binding affinity to human MEK2 at 500 nM by cell-based competition binding assay relative to control in presence of DTT
[10] = biological target: Mitogen-activated protein kinase kinase kinase 9 (Homo sapiens) (UniProt P80192); test: Binding affinity to human MLK1 at 500 nM by cell-based competition binding assay relative to control in presence of DTT
[11] = biological target: Platelet-derived growth factor receptor alpha (Homo sapiens) (UniProt P16234); test: Binding affinity to human PDGFRalpha at 500 nM by cell-based competition binding assay relative to control in presence of DTT
[12] = Ratio of compound IC50 to bivalent ligand 1 IC50 for PKA
[13] = biological target: Epidermal growth factor receptor (Homo sapiens) (UniProt P00533); test: Binding affinity to human EGFR at 200 nM by cell-based competition binding assay relative to control in presence of DTT; procedure, shortened: as §2
[14] = biological target: Mitogen-activated protein kinase 11 (Homo sapiens) (UniProt Q15759); test: Binding affinity to human p38beta at 200 nM by cell-based competition binding assay relative to control in presence of DTT
[15] = biological target: Cyclin-dependent kinase 2 (Homo sapiens) (UniProt P24941); test: Binding affinity to human CDK2 at 200 nM by cell-based competition binding assay relative to control in presence of DTT; procedure, shortened: as §1
[16] = biological target: Cyclin-dependent kinase 19 (Homo sapiens) (UniProt Q9BWU1); test: Binding affinity to human CDK11 at 50 nM by cell-based competition binding assay relative to control in presence of DTT; procedure, shortened: as §1
[17] = biological target: Mast/stem cell growth factor receptor Kit (Homo sapiens) (UniProt P10721); test: Binding affinity to human KIT at 50 nM by cell-based competition binding assay relative to control in presence of DTT; procedure, shortened: as §3
[18] = biological target: Mitogen-activated protein kinase kinase kinase 4 (Homo sapiens) (UniProt Q9Y6R4); test: Binding affinity to human MAP3K4 at 50 nM by cell-based competition binding assay relative to control in presence of DTT; procedure, shortened: as §3
[19] = biological target: MAP kinase-interacting serine/threonine-protein kinase 1 (Homo sapiens) (UniProt Q9BUB5); test: Binding affinity to human MKNK1 at 50 nM by cell-based competition binding assay relative to control in presence of DTT
[20] = biological target: Fibroblast growth factor receptor 3 (Homo sapiens) (UniProt P22607); test: Binding affinity to human FGFR3 at 50 nM by cell-based competition binding assay relative to control in presence of DTT; procedure, shortened: as §2

Fibroblast growth factor receptor 3 (Homo sapiens), sequence (P22607 23-806 limits assumed): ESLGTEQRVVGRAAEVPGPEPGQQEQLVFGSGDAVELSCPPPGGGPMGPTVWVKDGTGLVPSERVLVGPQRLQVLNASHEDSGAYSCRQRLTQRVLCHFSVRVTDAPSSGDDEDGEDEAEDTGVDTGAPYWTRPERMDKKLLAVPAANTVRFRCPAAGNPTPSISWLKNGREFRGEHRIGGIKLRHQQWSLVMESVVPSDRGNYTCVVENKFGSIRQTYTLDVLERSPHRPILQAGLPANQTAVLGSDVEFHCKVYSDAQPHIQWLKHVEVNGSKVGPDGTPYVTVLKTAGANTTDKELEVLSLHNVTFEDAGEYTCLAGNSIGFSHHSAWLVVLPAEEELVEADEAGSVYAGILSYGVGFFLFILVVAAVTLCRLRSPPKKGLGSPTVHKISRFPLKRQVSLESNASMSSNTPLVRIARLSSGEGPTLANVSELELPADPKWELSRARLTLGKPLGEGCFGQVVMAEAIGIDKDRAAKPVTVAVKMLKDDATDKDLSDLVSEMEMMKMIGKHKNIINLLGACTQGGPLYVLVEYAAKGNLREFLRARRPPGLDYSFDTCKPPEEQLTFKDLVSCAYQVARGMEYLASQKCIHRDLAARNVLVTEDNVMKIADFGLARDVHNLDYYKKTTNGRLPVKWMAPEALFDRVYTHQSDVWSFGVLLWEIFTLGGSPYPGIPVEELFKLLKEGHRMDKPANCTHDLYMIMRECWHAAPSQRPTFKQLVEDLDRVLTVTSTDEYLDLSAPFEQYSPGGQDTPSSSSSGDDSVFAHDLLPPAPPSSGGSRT
Tyrosine-protein kinase BTK (Homo sapiens), sequence (Q06187 whole entry): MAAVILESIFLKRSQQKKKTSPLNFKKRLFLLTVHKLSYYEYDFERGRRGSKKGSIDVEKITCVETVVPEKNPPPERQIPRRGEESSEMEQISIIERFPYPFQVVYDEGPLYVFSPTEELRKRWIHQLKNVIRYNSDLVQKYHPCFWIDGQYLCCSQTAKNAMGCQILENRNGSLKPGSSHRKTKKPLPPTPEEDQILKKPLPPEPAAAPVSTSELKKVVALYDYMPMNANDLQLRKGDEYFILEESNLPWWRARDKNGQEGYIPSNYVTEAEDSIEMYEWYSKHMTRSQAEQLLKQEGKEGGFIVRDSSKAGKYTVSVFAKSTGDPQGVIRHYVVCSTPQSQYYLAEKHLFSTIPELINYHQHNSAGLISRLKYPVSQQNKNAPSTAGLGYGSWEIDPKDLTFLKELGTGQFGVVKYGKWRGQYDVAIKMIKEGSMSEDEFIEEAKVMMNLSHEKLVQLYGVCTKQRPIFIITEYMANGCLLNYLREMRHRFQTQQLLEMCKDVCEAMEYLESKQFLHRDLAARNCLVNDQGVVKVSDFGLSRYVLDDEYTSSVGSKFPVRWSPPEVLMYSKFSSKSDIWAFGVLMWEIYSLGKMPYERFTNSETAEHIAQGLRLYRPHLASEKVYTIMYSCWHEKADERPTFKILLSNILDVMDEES
Platelet-derived growth factor receptor alpha (Homo sapiens), sequence (P16234 whole entry): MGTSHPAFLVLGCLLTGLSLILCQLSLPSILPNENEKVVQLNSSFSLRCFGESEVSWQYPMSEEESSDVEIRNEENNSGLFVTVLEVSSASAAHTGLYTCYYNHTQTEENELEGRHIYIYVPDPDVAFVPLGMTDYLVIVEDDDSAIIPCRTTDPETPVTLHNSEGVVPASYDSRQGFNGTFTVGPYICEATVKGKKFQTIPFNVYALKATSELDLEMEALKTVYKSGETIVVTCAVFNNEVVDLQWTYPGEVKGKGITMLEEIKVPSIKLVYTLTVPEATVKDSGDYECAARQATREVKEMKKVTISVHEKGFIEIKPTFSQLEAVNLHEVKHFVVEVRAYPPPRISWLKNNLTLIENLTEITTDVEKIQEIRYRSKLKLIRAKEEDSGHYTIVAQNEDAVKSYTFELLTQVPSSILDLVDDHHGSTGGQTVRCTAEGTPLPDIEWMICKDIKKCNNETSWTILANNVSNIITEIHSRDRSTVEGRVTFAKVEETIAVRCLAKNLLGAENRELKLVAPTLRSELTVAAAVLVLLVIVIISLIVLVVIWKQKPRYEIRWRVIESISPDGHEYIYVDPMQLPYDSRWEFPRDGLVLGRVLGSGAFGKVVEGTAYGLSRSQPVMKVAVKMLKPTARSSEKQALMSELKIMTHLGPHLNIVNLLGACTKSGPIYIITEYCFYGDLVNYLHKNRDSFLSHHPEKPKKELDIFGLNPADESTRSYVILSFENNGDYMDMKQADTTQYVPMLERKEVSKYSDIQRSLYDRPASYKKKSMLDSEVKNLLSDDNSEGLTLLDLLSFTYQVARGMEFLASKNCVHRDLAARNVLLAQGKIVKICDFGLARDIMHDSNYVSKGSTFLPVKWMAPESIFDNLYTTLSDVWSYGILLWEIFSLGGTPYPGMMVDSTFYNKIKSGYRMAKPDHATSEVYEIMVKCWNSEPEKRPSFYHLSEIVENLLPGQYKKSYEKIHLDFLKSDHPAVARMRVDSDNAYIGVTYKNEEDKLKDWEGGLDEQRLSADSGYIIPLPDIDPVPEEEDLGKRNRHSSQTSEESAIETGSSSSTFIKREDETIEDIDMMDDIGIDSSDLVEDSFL
Mitogen-activated protein kinase kinase kinase 4 (Homo sapiens), sequence (Q9Y6R4 whole entry): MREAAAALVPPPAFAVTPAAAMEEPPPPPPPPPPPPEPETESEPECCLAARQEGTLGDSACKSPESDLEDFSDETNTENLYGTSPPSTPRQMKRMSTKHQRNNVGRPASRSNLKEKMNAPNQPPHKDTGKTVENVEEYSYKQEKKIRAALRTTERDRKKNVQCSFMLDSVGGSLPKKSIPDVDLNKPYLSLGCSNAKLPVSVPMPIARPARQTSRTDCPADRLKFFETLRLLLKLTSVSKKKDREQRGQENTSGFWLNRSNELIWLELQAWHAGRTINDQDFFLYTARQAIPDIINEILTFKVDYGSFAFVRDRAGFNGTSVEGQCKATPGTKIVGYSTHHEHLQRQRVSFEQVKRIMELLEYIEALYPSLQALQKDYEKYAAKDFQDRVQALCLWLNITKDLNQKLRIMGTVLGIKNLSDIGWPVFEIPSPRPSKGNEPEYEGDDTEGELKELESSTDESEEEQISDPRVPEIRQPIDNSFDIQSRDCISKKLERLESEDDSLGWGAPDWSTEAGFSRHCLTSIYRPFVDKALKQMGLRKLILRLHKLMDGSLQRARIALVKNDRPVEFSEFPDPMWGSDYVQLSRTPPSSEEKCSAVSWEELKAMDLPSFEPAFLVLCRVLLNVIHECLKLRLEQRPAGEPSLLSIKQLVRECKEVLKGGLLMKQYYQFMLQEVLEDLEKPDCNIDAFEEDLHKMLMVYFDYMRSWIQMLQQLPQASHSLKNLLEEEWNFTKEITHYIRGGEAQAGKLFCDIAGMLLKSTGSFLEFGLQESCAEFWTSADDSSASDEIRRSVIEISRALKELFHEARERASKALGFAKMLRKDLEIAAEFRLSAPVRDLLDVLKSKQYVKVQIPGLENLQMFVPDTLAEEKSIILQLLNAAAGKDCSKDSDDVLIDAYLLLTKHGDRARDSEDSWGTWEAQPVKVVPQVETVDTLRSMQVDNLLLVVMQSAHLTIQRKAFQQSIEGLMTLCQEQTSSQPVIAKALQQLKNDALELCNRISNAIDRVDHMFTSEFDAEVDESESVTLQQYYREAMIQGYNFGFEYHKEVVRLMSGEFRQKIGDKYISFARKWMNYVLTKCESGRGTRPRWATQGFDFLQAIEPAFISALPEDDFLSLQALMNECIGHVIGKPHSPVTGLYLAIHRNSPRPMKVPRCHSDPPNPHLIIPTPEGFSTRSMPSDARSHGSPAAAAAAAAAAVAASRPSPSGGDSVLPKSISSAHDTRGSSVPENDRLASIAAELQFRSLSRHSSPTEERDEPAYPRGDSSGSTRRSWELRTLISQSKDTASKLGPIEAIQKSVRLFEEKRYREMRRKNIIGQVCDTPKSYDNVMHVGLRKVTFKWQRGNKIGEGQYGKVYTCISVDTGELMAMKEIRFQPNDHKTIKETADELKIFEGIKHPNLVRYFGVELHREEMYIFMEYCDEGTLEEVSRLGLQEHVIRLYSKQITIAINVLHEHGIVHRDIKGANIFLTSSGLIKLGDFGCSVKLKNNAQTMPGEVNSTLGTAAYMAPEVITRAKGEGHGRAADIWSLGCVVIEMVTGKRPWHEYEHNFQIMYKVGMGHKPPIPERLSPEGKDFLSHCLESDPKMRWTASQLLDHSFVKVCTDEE
Mast/stem cell growth factor receptor Kit (Homo sapiens), sequence (P10721 whole entry): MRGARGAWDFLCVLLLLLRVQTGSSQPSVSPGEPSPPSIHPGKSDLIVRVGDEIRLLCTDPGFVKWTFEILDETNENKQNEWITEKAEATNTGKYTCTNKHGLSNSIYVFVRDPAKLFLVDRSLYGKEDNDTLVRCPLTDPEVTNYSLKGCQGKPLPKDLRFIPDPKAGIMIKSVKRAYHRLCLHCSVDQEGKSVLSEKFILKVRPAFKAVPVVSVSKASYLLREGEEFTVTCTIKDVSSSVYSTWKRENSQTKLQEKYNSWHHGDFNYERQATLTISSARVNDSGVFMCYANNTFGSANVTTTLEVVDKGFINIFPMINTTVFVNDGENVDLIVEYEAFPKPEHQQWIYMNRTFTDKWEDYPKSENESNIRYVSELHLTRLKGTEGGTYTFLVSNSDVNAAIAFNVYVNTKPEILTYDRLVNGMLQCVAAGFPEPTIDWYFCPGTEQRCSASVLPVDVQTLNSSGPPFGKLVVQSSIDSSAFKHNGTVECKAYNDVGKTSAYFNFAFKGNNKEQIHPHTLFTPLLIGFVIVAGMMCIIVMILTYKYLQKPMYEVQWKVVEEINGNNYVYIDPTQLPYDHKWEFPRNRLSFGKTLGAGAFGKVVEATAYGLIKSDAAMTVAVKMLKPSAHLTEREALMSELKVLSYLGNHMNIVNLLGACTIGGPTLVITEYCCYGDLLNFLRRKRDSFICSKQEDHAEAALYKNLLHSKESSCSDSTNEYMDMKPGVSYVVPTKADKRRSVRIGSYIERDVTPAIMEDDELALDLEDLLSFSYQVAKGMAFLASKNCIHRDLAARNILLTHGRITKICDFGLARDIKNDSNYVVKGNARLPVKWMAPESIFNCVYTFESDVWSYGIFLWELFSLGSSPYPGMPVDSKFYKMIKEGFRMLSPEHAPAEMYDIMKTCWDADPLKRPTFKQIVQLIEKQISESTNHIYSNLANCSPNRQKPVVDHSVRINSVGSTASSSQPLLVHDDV

Activity [1]: 5.6%
Activity [2]: 75%
Activity [3]: 68%
Activity [4]: 8%
Activity [5]: 31%
Activity [6]: 43%
Activity [7]: 94%
Activity [8]: 100%
Activity [9]: 86%
Activity [10]: 0.55%
Activity [11]: 7%
Ratio IC50 [12]: > 60
Structure (SMILES): CO[C@@H]1[C@H](N(C)C(=O)CCC(=O)NCCC(=O)NCCC(=O)NCCC(N)=O)C[C@H]2O[C@]1(C)n1c3ccccc3c3c4c(c5c6ccccc6n2c5c31)C(=O)NC4

Activity [13]: 96%
Activity [14]: 100%
Activity [15]: 100%
Structure (SMILES): CO[C@@H]1[C@H](N(C)C(=O)CCC(=O)NCCC(=O)NCCC(=O)NCCC(=O)NCCC(=O)NCCC(=O)NCCC(=O)NCCC(=O)N[C@H]2CSSC[C@@H](C(=O)NCC(N)=O)NC(=O)CNC(=O)[C@H](Cc3ccccc3)NC(=O)[C@H](C(C)C)NC(=O)[C@H](CCCNC(=N)N)NC(=O)[C@H](Cc3ccccc3)NC(=O)[C@H](C(C)C)NC2=O)C[C@H]2O[C@]1(C)n1c3ccccc3c3c4c(c5c6ccccc6n2c5c31)C(=O)NC4 ({Staurosporine-Suc-βAla-βAla-βAla-βAla-βAla-βAla-βAla}-CVFRVFGCG-NH2; disulfide 1-8)

Activity [16]: 100%
Activity [17]: 85%
Activity [18]: 96%
Activity [19]: 100%
Activity [20]: 100%
Structure (SMILES): CO[C@@H]1[C@H](N(C)C(=O)CCC(=O)NCCC(=O)NCCC(=O)NCCC(=O)NCCC(=O)NCCC(=O)NCCC(=O)NCCC(=O)N[C@H]2CNC(=O)C[C@@H](C(N)=O)NC(=O)CNC(=O)[C@H](Cc3ccccc3)NC(=O)[C@H](C(C)C)NC(=O)[C@H](CCCNC(=N)N)NC(=O)[C@H](Cc3ccccc3)NC(=O)[C@H](C(C)C)NC2=O)C[C@H]2O[C@]1(C)n1c3ccccc3c3c4c(c5c6ccccc6n2c5c31)C(=O)NC4 ({Staurosporine-Suc-βAla-βAla-βAla-βAla-βAla-βAla-βAla}-[Dap]VFRVFGD-NH2; lactam 1-8)
